The source of these data is ChEMBL document CHEMBL1212793, “Bortezomib inhibits hepatitis B virus replication in transgenic mice” (Antimicrob Agents Chemother, 2010).

Activity calls are given as the source filed them. The rule behind the calls is not given here.

The subject of data set [1] is Hepatitis B virus. The following applies: 5 mg/kg.
Data set [2] concerns Mus musculus. Nature of the data set: Toxicity in HBV infected 1.3.32 transgenic mouse liver assessed as hepatitis at 5 mg/kg, iv single dose after 24 hrs by rotine […] method. The following applies: in vivo. Also on record: dose 5 mg/kg, route intravenous. In kind it is organism-based. An outline of the steps: (§1)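 Male HBV 1.3.32 transgenic mice, 8–12 weeks, HBeAg-matched. Each got a single i.v. dose in saline/mannitol: 1 mg/kg examined at day 1, 2 or 6, or 0.2, 1.0 or 5.0 mg/kg examined at 24 h. Diluent-only animals served as controls. Livers from representative mice were fixed in zinc-buffered formalin, embedded in paraffin and stained with H&E for pathology.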

The subject of data set [3] is Hepatitis B virus. The following applies: 1 mg/kg.
Data set [4] relates to Mus musculus. Nature of the data set: Toxicity in HBV infected 1.3.32 transgenic mouse liver assessed as serum alanine aminotransferase level at 5 mg/kg, iv after 24 hrs. It counts as organism-based. Also on record: dose 5 mg/kg, route intravenous. The note with it: in vivo. An outline of the steps:
(§2)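 Serum ALT was read spectrophotometrically with Infinity ALT reagent against enzyme standards. Mice were HBV 1.3.32 transgenic males, 8–12 weeks, HBeAg-matched, with 3–4 per group. They received a single i.v. injection in 0.9% NaCl/mannitol: 1 mg/kg sampled at 1, 2, 3 or 6 days, or 0.2, 1 or 5 mg/kg sampled at 24 h. Controls got diluent only.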

In data set [5] the test system is Hepatitis B virus. The note with it: Liver, 1 mg/kg.
The subject of data set [6] is Mus musculus. Nature of the data set: Toxicity in HBV infected 1.3.32 transgenic mouse liver assessed as hepatitis at 0.2 mg/kg, iv single dose after 24 hrs by rotine […] method. In kind it is organism-based. Also on record: dose 0.2 mg/kg, route intravenous. The following applies: in vivo. The gist of the method: as §1
Data set [7] relates to Mus musculus. Nature of the data set: Toxicity in 1.3.32 transgenic mouse assessed as serum alanine aminotransferase level liver at 1 mg/kg, iv after 6 days […]. The following applies: in vivo, 144 h. It counts as organism-based. Also on record: dose 1 mg/kg, route intravenous.
Data set [8] has as its system Mus musculus. Nature of the data set: Toxicity in 1.3.32 transgenic mouse liver assessed as serum alanine aminotransferase level at 1 mg/kg, iv after 2 days. Also on record: dose 1 mg/kg, route intravenous. It counts as organism-based. The following applies: in vivo, 48 h. The gist of the method: as §2
In data set [9] the test system is Hepatitis B virus. Description: Antiviral activity against HBV infected in 1.3.32 transgenic mouse assessed as serum HBeAg level at 5 mg/kg, iv single dose after 24 hrs by ELISA. In kind it is functional. The gist of the method: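 Serum HBeAg and HBsAg were measured by ELISA in HBV 1.3.32 transgenic mice (male, 8-12 wk) after one i.v. dose in 0.9% NaCl/mannitol. Values are relative to control mice given diluent. 3-4 mice per group; mean ± SEM; Student's t test.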
On the technique in general: ELISA stands for enzyme-linked immunosorbent assay.

Data set [10] has as its system Hepatitis B virus. The note with it: Liver, 1 mg/kg. This is another data set of the same source.
Data set [11] deals with Hepatitis B virus. The note with it: 1 mg/kg. This is another data set of the same source.
Data set [12] relates to Mus musculus. Nature of the data set: Toxicity in HBV infected 1.3.32 transgenic mouse liver assessed as hepatitis at 1 mg/kg, iv single dose after 2 days by rotine […] method. The following applies: in vivo, 48 h. It counts as organism-based. Also on record: dose 1 mg/kg, route intravenous. An outline of the steps:
as §1

Data set [13] has as its system Mus musculus. Description: Toxicity in HBV infected 1.3.32 transgenic mouse liver assessed as hepatitis at 1 mg/kg, iv single dose after 1 day by rotine […] method. It counts as organism-based. Also on record: dose 1 mg/kg, route intravenous. The following applies: in vivo, 24 h. An outline of the steps: as §1
Data set [14] relates to Mus musculus. Description: Toxicity in HBV infected 1.3.32 transgenic mouse liver assessed as hepatitis at 1 mg/kg, iv single dose after 6 days by rotine […] method. It counts as organism-based. Also on record: dose 1 mg/kg, route intravenous. The following applies: in vivo, 144 h. The gist of the method: as §1
Data set [15] deals with Hepatitis B virus. The following applies: 1 mg/kg. The source holds these as a separate data set.
The test system of data set [16] is Hepatitis B virus. The following applies: 0.2 mg/kg.
In data set [17] the test system is Mus musculus. Nature of the data set: Toxicity in HBV infected 1.3.32 transgenic mouse assessed as labored breathing, hunched posture at 5 mg/kg, iv after 24 hrs. It counts as organism-based. More on the design: dose 5 mg/kg, route intravenous. The note with it: in vivo.
The test system of data set [18] is Mus musculus. Nature of the data set: Toxicity in HBV infected 1.3.32 transgenic mouse assessed as stress, ruffled fur at 5 mg/kg, iv after 24 hrs. It counts as organism-based. Also on record: dose 5 mg/kg, route intravenous. The note with it: in vivo.

For the compound `CC(C)C[C@H](NC(=O)[C@H](Cc1ccccc1)NC(=O)c1cnccn1)B(O)O` [BORTEZOMIB], the inhibition result in the data set with Hepatitis B virus [1], in the data set on Hepatitis B virus [3], with Hepatitis B virus [5], in the data set on Hepatitis B virus [10] and in the data set with Hepatitis B virus [15] was “Active” in each case. The Activity entry in the data set on Mus musculus [2] is “Non-toxic”; in the data set with Mus musculus [4] it was “Toxic”; in the data set with Mus musculus [6] it was “Non-toxic”; in the data set on Mus musculus [7], “Non-toxic”; with Mus musculus [8], “Toxic”; in the data set on Hepatitis B virus [9], 50%. The Activity entry in the data set on Mus musculus [12] is listed as “Non-toxic”; in the data set on Mus musculus [13], “Non-toxic”; in the data set on Mus musculus [14], “Non-toxic”; in the data set with Mus musculus [17], “Toxic”; in the data set with Mus musculus [18], “Toxic”. In addition, the inhibition entry with Hepatitis B virus [11] and in the data set with Hepatitis B virus [16] was “inactive” each time.
